Rows were chosen to be rich in hits. Some 4.1% of all compounds tested hit in one or more screens of this group.
MPTP inh = inhibitors of mitochondrial permeability transition pore. inhibition, % at 10 µM. hit rate 1.4% among 360,000. isolated mouse mitochondria, Ca2+ swelling absorbance, 30 min;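 active = inhibition of 50% or more, scaled per plate between neutral and stimulator controls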;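 also: 0% = DMSO wells given calcium and 100% = 1 mM EGTA wells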
SMARCA2 activ = activators of SMARCA2 function | MG213 cells, MMTV-luciferase reporter, dexamethasone, overnight | activation, % at 9.1 µM | hit rate 1% among 370,000; in the data active = activation above about 7.8%;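 also: 0% = vehicle wells and 100% = reference activator wells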
ATG4B inh = inhibitors of human ATG4B cysteine protease; inhibition, % at 8.33 µM; ATG4B cleavage of LC3-PLA2, NBD-HPC fluorescence, 1 h; hit rate 0.51% among 340,000; AID 504462; Q9Y4P1; in the data active = inhibition above about 40%
Target sequence (Q9Y4P1 whole entry, looked up): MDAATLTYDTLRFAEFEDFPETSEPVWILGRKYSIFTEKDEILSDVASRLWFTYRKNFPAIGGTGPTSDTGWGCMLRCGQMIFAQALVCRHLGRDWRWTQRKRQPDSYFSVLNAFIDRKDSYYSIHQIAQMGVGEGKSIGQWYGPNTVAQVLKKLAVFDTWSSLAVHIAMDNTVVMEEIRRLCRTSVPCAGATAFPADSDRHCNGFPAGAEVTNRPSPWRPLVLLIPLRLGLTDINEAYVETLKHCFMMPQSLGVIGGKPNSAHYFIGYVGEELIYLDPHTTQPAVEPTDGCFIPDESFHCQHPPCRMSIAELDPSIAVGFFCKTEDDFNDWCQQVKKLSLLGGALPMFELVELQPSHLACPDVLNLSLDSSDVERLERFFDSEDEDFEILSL
MC4R antag cAMP = blocks human MC4R cAMP signaling | MC4R-expressing cells, MTII-stimulated cAMP, LANCE TR-FRET | inhibition, % at 6.5 µM | hit rate 0.48% among 360,000 | P32245;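 active = inhibition above its plate's cutoff, the mean of tested wells on that plate plus 3 SD, cut at about 29% in these data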;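 also: 0% = Melanotan II alone and 100% = Melanotan II plus saturating MCL0020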
Target sequence (P32245 whole entry, looked up): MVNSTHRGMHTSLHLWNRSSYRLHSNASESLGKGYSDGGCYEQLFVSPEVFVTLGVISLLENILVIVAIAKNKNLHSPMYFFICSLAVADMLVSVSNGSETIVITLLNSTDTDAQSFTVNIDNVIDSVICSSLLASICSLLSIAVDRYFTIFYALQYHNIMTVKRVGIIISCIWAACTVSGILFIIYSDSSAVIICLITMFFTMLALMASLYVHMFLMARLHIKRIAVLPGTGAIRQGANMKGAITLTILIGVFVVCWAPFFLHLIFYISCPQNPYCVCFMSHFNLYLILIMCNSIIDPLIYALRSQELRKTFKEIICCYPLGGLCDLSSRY
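Material: U2OS-MC4R stable cell line | Reagent: Melanotan II challenge after compound preincubation | Doses: One concentration, 6.5 µM nominal | Incubation: 30-min compound preincubation, 1-h Melanotan II challenge, 1-h detection, room temperature | Signal: TR-FRET cAMP assay | Replicates: One well per compound, no replicates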
MC4R barr agon = human MC4R agonism via beta-arrestin. U2OS MC4R beta-arrestin complementation, luminescence; percent of melanotan II response, DMSO zero. activation, % at 8.9 µM. hit rate 0.98% among 360,000. AID 540308;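 active = activation above a per-plate cutoff, the mean activation of sample wells on that plate plus 3 SD, cut at about 8% in these data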
Rh123 counter = membrane potential counter-screen of mitochondrial pore inhibitors. shares compounds with MPTP inh. isolated mitochondria, Rhodamine 123 fluorescence. inhibition, % at 10 µM. hit rate 78% among 5,000; in the data active = inhibition above about 22%;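 also: 0% = DMSO vehicle and 100% = positive control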
Active calls of the source: *; nt = no result shown.

SMILES | MPTP inh | SMARCA2 activ | ATG4B inh | MC4R antag cAMP | MC4R barr agon | Rh123 counter
COc1ccc(S(=O)(=O)N2CCC(O)(c3ccc(Cl)cc3)CC2)cc1 | 4.3 | -4.2 | -4.8 | 2.7 | -1.4 | nt
CCOc1ccc(CN(C)c2ccc(S(=O)(=O)N3CCN(C)CC3)cc2[N+](=O)[O-])cc1OC | 55.0* | nt | -8.2 | -1.2 | -1.1 | 92.8*
CCOc1ccc(C(=O)Nc2cc(C)on2)cc1 | -2.6 | 2.5 | -2.8 | -4.6 | -3.7 | nt
COCCCN(C(=S)Nc1cc(Cl)cc(Cl)c1)C(C)c1ccccn1 (centres undefined) | 90.6* | 1.1 | 4.0 | 8.1 | 0.5 | 86.7*
O=C(Nc1cccc(Cl)c1)N(CCN1CCOCC1)Cc1cccc(Cl)c1 | 85.1* | 3.3 | -11.3 | 6.3 | 0.2 | 91.3*
O=c1c(C(c2ccccc2)c2c(O)sc3ccccc3c2=O)c(O)sc2ccccc12 | 67.6* | 0.7 | -7.8 | 4.8 | 0.2 | 70.8*
COc1ccccc1CCn1cnc(-c2ccccc2F)c1CC(C)C | nt | -5.8 | nt | nt | nt | nt
CCCCNC(=S)Nc1ccc([N+](=O)[O-])cc1 | 94.7* | -2.5 | 12.6 | 11.9 | -1.4 | 89.4*
Cc1ccc2nc(/C(C#N)=C\c3ccc(N4CCCCC4)c([N+](=O)[O-])c3)[nH]c2c1 | 55.7* | 0.2 | -2.9 | 3.9 | -2.0 | 63.5*
CC(C)[C@H]1Cn2nnc(-c3ccccc3)c2Cn2c3ccccc3c(=O)n21 | nt | 0.3 | nt | nt | nt | nt
COc1cccc(C2CC=C(C(=O)O)CN2S(=O)(=O)c2ccc(C)cc2)c1 (centres undefined) | nt | -1.2 | nt | nt | nt | nt
CCOC(=O)c1sc(NNC(=O)c2ccc(C)cc2)nc1C | 3.7 | -1.2 | 3.0 | 4.1 | -2.6 | nt
COC(=O)[C@]12C[C@H](CC(=O)NCCCN3CCCC3=O)C(=O)N(Cc3cccc4ccccc34)C1=C[C@H](C(C)(C)C)O[C@@H]2C | nt | -2.9 | nt | nt | nt | nt
O=C(N/N=C/c1ccccn1)c1ccc(N/N=C/c2ccccn2)cc1 | -0.2 | 0.7 | 0.4 | 11.6 | -0.7 | nt
CCC(=O)c1ccc(OCc2ccc(C(=O)c3ccccc3)cc2)cc1 | 101.0* | -3.1 | -16.4 | 10.3 | -0.5 | 104.0*
O=C(N/N=C/c1ccsc1)c1ccccn1 | -0.5 | 2.0 | 0.3 | -4.9 | -1.1 | nt
CCOc1ccc(-n2c(SCC(=O)Nc3ccc(S(=O)(=O)Nc4cc(C)nc(C)n4)cc3)nnc2-c2ccco2)cc1 | nt | 4.0 | nt | nt | nt | nt
CC1(NC(=S)Nc2ccc3ccccc3c2)CCS(=O)(=O)C1 (centres undefined) | 3.3 | -1.7 | -8.5 | 4.0 | -2.0 | nt
Cc1cccc(C)c1NC(=O)C1C(c2ccc3c(c2)OCO3)=Nc2ccccc2N1C(=O)c1cccc(C(F)(F)F)c1 (centres undefined) | 0.3 | -6.8 | nt | nt | nt | nt
CCOC(=O)[C@]12CCCC=C1N(Cc1ccc(OC)cc1)C(=O)[C@@H]2CC(=O)NCC12CC3CC(CC(C3)C1)C2 | nt | -2.8 | nt | nt | nt | nt
Fc1cccc(Cl)c1-c1nnc2ccc3ccccc3n12 | 51.1* | -0.5 | 5.3 | -48.6 | -2.2 | 31.1*
O=[N+]([O-])c1ccc(-c2c(O)c3ccccc3c3nc4ccccc4nc23)cc1 | 74.5* | -5.2 | -2.1 | -0.4 | -1.9 | 37.3*
O=C1C2ON(c3ccccc3)C(c3ccncc3)C2C(=O)N1c1ccc(Br)cc1 (centres undefined) | 68.8* | 0.7 | -1.9 | 1.3 | 0.8 | 21.8*
C[C@@H]1C=CCCO[C@]12C(=O)N(Cc1ccc(F)cc1)c1ccccc12 | nt | -5.2 | nt | nt | nt | nt
O=C(NCc1ccco1)c1ccccc1NS(=O)(=O)c1ccc(Br)s1 | 70.6* | -3.1 | 13.3 | 20.3 | -0.3 | 81.1*
SMILES | MPTP inh | SMARCA2 activ | ATG4B inh | MC4R antag cAMP | MC4R barr agon | Rh123 counter
O=C(NCc1nc(-c2ccc(C(F)(F)F)cc2)no1)Nc1ccc(F)cc1F | 54.1* | -1.7 | 8.2 | 5.7 | 4.7 | 68.6*
Cc1ccc(-c2cc3ccccc3nc2N2CCCC2)cc1 | 0.4 | 2.9 | 13.8 | 7.4 | 1.2 | nt
COC(=O)c1cc(NC(=O)Nc2cccc(Cl)c2)ccc1Cl | 89.8* | -6.0 | 16.8 | -1.9 | 2.4 | 73.2*
Cc1cc(Nc2ccc([N+](=O)[O-])cc2)nc2ccccc12 | 75.7* | 2.1 | -19.2 | 0.7 | 0.2 | 58.5*
O=c1cc(-c2ccccc2)[nH]n1-c1ccc([N+](=O)[O-])cc1 | 100.1* | nt | 7.6 | 5.8 | -3.9 | 77.4*
O=C(NC(NNc1ccc([N+](=O)[O-])cc1)(C(F)(F)F)C(F)(F)F)c1ccccc1Cl | 90.2* | -0.8 | -5.6 | -0.5 | -1.6 | 83.8*
COc1ccccc1C1(CCNS(=O)(=O)c2ccc(C)cc2)CCOC(C(C)C)C1 (centres undefined) | 1.1 | 1.0 | 1.3 | 7.5 | 6.8 | nt
COc1ccc(-n2c(Cc3cccs3)nnc2SCC(=O)Nc2cccc3ccccc23)cc1 | nt | -3.1 | nt | nt | nt | nt
CC(C)NC(=O)N[C@H]1C[C@@H]2O[C@@H](CO)CC[C@@H]2O[C@@H]1CCc1ccc(-c2ccccc2F)cc1 | nt | -3.1 | nt | nt | nt | nt
CCc1ccccc1NC(=O)c1cc(S(=O)(=O)N2CCc3ccccc32)cn1C | 0.9 | -2.4 | -25.4 | 2.8 | 0.8 | nt
CN(c1ccccc1)S(=O)(=O)c1cccc(NC(=O)c2ccncc2)c1 | 96.3* | -5.0 | -13.2 | 1.8 | -1.0 | 68.9*
CCc1ccccc1NC(=O)c1ccc(CN2CCC(Cc3ccccc3)CC2)cc1 | 57.2* | -2.1 | 5.9 | 0.6 | -0.4 | -14.4
NC(Cc1ccc(Cl)cc1)c1csc(Nc2ccc(C(F)(F)F)cn2)n1 (centres undefined) | 2.5 | -5.5 | nt | 5.9 | 1.6 | nt
CSc1ccccc1C(=O)Nc1ccccc1C | 1.0 | -0.8 | -5.2 | -7.0 | -2.9 | nt
O=C(/C(=N\Nc1ccc(Br)cc1)Sc1nnnn1-c1ccccc1)c1ccccc1 | 90.5* | -1.6 | 4.6 | 2.1 | -1.4 | 74.1*
O=C(CSc1nc2ccccc2nc1N1CCOCC1)N1CCN(c2cccc(C(F)(F)F)c2)CC1 | nt | -7.3 | nt | nt | nt | nt
CN(c1ccccc1)S(=O)(=O)c1cccc(NC(=O)Nc2ccc(Cl)cc2C#N)c1 | 71.3* | 0.9 | -4.7 | 9.3 | -1.8 | 86.3*
S=C(NCCc1ccccc1)Nc1ccc(Cl)cc1Cl | 81.5* | -3.4 | 0.9 | 6.9 | 2.2 | 102.1*
O=C(Nc1ccc(Cl)c(Cl)c1)C1CCCN(c2nnc(-n3cccc3)s2)C1 (centres undefined) | nt | -4.9 | nt | nt | nt | nt
O=[N+]([O-])c1cc(C(F)(F)F)ccc1NCCCCNS(=O)(=O)c1ccc2ccccc2c1 | 90.8* | -2.9 | -14.2 | 2.9 | -1.0 | 78.7*
C=CCn1c(NS(=O)(=O)c2ccccc2)c(S(=O)(=O)c2ccc(C)cc2)c2nc3ccccc3nc21 | 0.7 | -0.5 | 6.9 | 4.6 | -0.5 | nt
Cc1cc(=O)[nH]c(SCC(=O)Nc2cccc(Cl)c2F)n1 | nt | -2.0 | nt | nt | nt | nt
S=C(NCCc1ccccc1)Nc1ccc(Br)cc1 | 97.5* | 1.2 | -5.7 | -1.5 | 2.2 | 92.3*
O=C(c1ccc(F)cc1F)N(Cc1ccccn1)CC1CCCO1 (centres undefined) | nt | 4.3 | nt | nt | nt | nt
O=C(Nc1ccc(OC(F)F)c(Cl)c1)C(c1ccccc1)c1ccccc1 | 82.8* | -1.9 | 10.5 | 8.6 | 3.5 | 89.9*
CCc1c(-c2ccccc2)nc2sc3c(c2c1N)CCCC3 | 83.7* | 1.4 | 36.0 | 6.5 | -2.0 | 70.2*
CN(c1ccccc1)S(=O)(=O)c1ccc(NC(=S)Nc2ccccc2)cc1 | 96.2* | -1.5 | 2.0 | 12.5 | -3.5 | 90.7*
